{
  "source": "paper PMC3371134",
  "about": "(Journal of Neurochemistry, 2012)",
  "molecules": {"B1": {"name": "Pcp4l1: small neuronal IQ motif protein, 68 amino acids, full length (protein)", "chain": "MSELNTKTPPAANQASDPEEKGKPGSIKKAEEEEEIDIDLTAPETEKAALAIQGKFRRFQKRKKDSSS", "modifications": "left off: Myc, end not stated, kept"}},
  "key": {"calneuron 1 (Caln1)": {"test_system": "calneuron 1 (Caln1)", "experiment": "Yeast two-hybrid", "type": "binding, mouse", "conditions": "LexA and VP16 fusions, lacZ reporter, X-gal", "procedure,_shortened": "(§1)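 Mouse coding sequences (from brain cDNA) were cloned as galactose-inducible LexA and VP16 fusions and co-transformed into S260 yeast, selected on glucose Trp−/Ura− plates. Colonies on filters were switched to galactose for induction, then assayed for lacZ with X-gal. Autoactivation was checked against LexA/VP16 control vectors. Blue within 1 h was scored positive; blue at 2–4 h was scored weak.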"}, "calmodulin-Sepharose": {"test_system": "calmodulin-Sepharose", "experiment": "CaM-Sepharose pulldown of Myc-tagged proteins expressed in COS-7 cells", "type": "binding", "procedure,_shortened": "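Myc-tagged mouse constructs (from brain cDNA) were expressed in COS-7 cells, grown in DMEM/10% FBS at 37°C and transfected at 80% confluency with 3 μg plasmid. After 48 h, cells were lysed 30 min at 4°C in TX-buffer (50 mM Tris-HCl pH 6.9, 0.5% Triton X-100, protease inhibitors). Cleared lysate was incubated overnight at 4°C with CaM-Sepharose, then washed 3× and detected by SDS-PAGE/anti-Myc (9E10) western blot with ECL.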"}, "centrin 2 (Cetn2)": {"test_system": "centrin 2 (Cetn2)", "experiment": "Yeast two-hybrid", "type": "binding, mouse", "conditions": "LexA and VP16 fusions, lacZ reporter, X-gal", "procedure,_shortened": "as §1"}, "[1]": {"test_system": "calmodulin-like 4 (Calml4)", "experiment": "Yeast two-hybrid", "type": "binding, mouse", "conditions": "LexA and VP16 fusions, lacZ reporter, X-gal", "procedure,_shortened": "as §1"}, "calcineurin B (CnB)": {"test_system": "calcineurin B (CnB)", "experiment": "Yeast two-hybrid", "type": "binding, mouse", "conditions": "LexA and VP16 fusions, lacZ reporter, X-gal", "procedure,_shortened": "as §1"}},
  "note": "Entries after “also recorded” stand apart in the source; their conditions may differ.",
  "data": [
    {"molecule": "B1", "values": [
      {"measurement": "interaction with Caln1 in Y2H", "setting": "calneuron 1 (Caln1)", "result": "no binding was detected"},
      {"measurement": "CaM-Sepharose pulldown, calcium-replete", "setting": "calmodulin-Sepharose; 5mM CaCl2, TX-buffer pH 6.9, overnight at 4°C, anti-Myc western blot", "result": "binds weakly or not at all to CaM; also recorded: interacts poorly with CaM in both low and high calcium conditions"},
      {"measurement": "calcium dependence of CaM binding / overall CaM binding", "setting": "calmodulin-Sepharose; 5mM CaCl2 or 5mM EGTA, summary in Discussion", "result": "little or no binding in either calcium poor or replete conditions"},
      {"measurement": "CaM-Sepharose pulldown, calcium-poor", "setting": "calmodulin-Sepharose; 5mM EGTA, TX-buffer pH 6.9, overnight at 4°C, anti-Myc western blot", "result": "binds weakly or not at all to CaM; also recorded: interacts poorly with CaM in both low and high calcium conditions"},
      {"measurement": "interaction with Cetn2 in Y2H", "setting": "centrin 2 (Cetn2)", "result": "no binding was detected"},
      {"measurement": "interaction with Calml4 in Y2H", "setting": "[1]", "result": "no binding was detected"},
      {"measurement": "interaction with CnB in Y2H", "setting": "calcineurin B (CnB)", "result": "no binding was detected"}
    ]}
  ]
}
